The values below come from ChEMBL document CHEMBL4680093 (J Med Chem, 2016).

Broadly, the bioavailability is the share of a dose that reaches the circulation, judged against a reference dose that is usually intravenous. Low readings indicate poor availability, high ones good availability. The term inhibition in vivo denotes how much of the control response was suppressed. A word on the Kp: it is the ratio of the level in a tissue or fluid to that in plasma or blood. Usually IC50 stands for the concentration at which inhibition is half-maximal. Lower therefore signals inhibition by little substance. For orientation: EC50 means the midpoint of the concentration-response curve. A high value points to weaker potency. Broadly, the clearance is a measure of how efficiently the substance is removed, as volume per time. Usually inhibition stands for the drop in the measured response relative to a control, in per cent. A higher inhibition goes with a response far below the control.

Data set [1] in a line: Oral bioavailability in mouse at 5 mg/kg. It counts as ADME, organism-based. To be noted: in vivo. A digest of the protocol: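 Single-dose PK study. The iv dose was given in 10% hydroxypropyl-β-cyclodextrin and the oral dose in 0.5% methylcellulose/1% Tween80. Mouse and rat received 1 mg/kg iv and 5 mg/kg po. Dog received 0.5 mg/kg iv and 4 mg/kg po. CL, Vss, t1/2, AUC, Cmax, tmax and F were derived.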

The nature of data set [2]: In-vivo inhibition of 11beta-HSD1 activity in C57BL/6 mouse epididymal fat assessed as reduction in cortisone to-cortisol conversion at 3 mg/kg, po measured after 2 hrs by ELISA. It counts as functional. The settings on record: C57BL/6, Epididymal fat pad. A digest of the protocol:
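Male C57BL/6 mice dosed orally once at 3, 10 or 30 mg/kg in sterile water containing 0.5% methylcellulose and 1% Tween80, then sacrificed at 2 or 6 h. Liver and epididymal fat pads incubated ex vivo in culture medium containing cortisone. Cortisol formed was measured by ELISA and reported as % inhibition versus vehicle.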
(ELISA stands for enzyme-linked immunosorbent assay.)

The nature of data set [3]: Ratio of drug level in adipose tissue to plasma of mouse at 10 mg/kg, po measured after 2 hrs post dose. It counts as ADME, organism-based. A digest of the protocol:
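C57BL/6 mice received a single oral dose of 10 mg/kg in 0.5% methylcellulose/1% Tween80. Animals were sacrificed 2 h post-dose. Compound was measured in brain, liver, adipose and plasma (nmol/g), and tissue/plasma ratios were calculated.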

Data set [4] can be described thus: Inhibition of PDE3 (unknown origin). Set-up: species or system Homo sapiens.
Data set [5] deals with T1, Mineralocorticoid receptor (Homo sapiens, UniProt P08235).
T1 sequence (P08235 whole entry): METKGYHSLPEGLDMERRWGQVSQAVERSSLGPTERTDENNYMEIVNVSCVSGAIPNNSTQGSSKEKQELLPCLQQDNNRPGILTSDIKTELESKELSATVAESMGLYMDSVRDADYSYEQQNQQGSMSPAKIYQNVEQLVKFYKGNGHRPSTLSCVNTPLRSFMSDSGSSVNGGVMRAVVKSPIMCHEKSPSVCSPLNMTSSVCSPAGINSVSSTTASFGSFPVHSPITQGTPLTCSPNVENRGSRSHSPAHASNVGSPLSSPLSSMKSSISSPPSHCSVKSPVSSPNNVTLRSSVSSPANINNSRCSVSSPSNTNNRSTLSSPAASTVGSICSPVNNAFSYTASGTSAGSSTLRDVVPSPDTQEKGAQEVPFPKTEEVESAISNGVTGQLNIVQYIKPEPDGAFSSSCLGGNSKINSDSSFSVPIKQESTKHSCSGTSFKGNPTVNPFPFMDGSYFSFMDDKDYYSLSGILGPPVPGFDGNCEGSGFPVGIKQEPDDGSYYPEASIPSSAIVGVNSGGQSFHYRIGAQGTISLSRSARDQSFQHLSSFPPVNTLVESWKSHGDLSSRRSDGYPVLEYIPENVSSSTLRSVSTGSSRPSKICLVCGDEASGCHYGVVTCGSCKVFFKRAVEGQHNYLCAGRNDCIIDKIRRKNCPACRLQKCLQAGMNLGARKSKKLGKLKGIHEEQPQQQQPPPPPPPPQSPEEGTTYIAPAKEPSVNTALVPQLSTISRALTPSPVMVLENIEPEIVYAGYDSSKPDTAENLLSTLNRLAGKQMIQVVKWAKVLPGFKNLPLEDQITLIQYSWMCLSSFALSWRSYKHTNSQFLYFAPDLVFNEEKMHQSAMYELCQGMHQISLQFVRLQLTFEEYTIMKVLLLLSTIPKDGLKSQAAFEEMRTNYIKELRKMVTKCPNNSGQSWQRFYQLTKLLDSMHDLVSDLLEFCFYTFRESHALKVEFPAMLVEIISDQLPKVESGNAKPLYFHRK
Description: Antagonist activity at mineralocorticoid receptor (unknown origin).

For data set [6], the target named is T2, Glucocorticoid receptor (Homo sapiens, UniProt P04150).
T2 sequence (P04150 whole entry): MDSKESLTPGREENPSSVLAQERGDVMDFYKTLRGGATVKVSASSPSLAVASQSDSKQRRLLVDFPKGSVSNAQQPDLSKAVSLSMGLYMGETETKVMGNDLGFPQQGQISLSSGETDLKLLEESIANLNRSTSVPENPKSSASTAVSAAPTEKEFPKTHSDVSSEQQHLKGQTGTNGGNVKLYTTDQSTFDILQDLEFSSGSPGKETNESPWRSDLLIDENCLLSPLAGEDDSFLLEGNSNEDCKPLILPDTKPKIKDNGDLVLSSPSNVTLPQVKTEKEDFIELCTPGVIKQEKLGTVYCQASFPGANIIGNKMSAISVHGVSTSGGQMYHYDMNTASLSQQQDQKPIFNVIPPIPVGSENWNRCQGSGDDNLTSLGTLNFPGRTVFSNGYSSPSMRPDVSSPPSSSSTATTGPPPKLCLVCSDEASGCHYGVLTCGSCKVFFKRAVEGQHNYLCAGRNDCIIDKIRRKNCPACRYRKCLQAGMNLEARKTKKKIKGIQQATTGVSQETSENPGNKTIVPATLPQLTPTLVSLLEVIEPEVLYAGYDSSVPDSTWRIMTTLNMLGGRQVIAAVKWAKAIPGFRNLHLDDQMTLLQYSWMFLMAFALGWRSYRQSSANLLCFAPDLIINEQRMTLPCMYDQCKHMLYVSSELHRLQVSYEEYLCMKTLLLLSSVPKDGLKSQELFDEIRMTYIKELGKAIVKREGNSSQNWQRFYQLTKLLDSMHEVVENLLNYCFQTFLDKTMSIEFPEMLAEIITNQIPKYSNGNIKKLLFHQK
Description: Antagonist activity at glucocorticoid receptor (unknown origin).

Data set [7] concerns Mus musculus. Description: Improvement in lipid profile in C57BL/6-Lep^ob (ob/ob) mouse assessed as total cholesterol level at 20 mg/kg, po dosed once daily for 25 days (reference value: 286.6 +/- 6.3 mg/dl). It counts as functional. The settings on record: time 25 day.
In data set [8] the target is Voltage-gated inwardly rectifying potassium channel KCNH2 (Homo sapiens, UniProt Q12809). Description: Inhibition of human ERG expressed in CHO cells by whole-cell patch clamp assay. It counts as cell-based. A digest of the protocol: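 hERG channels stably expressed in CHO cells were recorded by whole-cell patch clamp, and an IC50 was estimated.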
A short description of data set [9]: Clearance in mouse at 1 mg/kg, iv. It counts as ADME, organism-based. The settings on record: in vivo.
The target of data set [10] is T3, 11-beta-hydroxysteroid dehydrogenase type 2 (Homo sapiens) (UniProt P80365).
T3 sequence (whole entry): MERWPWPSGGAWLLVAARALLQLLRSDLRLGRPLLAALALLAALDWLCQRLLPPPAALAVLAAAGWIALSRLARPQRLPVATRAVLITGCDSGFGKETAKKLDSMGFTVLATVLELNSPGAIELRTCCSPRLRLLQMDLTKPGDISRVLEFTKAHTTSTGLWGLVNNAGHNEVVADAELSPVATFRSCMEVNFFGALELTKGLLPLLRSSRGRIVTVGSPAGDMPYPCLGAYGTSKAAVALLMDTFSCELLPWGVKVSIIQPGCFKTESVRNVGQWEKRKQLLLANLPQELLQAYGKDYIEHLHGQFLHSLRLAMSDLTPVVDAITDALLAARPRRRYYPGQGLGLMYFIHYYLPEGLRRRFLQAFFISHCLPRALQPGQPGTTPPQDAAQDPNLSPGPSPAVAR
Description: Inhibition of human 11beta-HSD2 expressed in microsomes at 10 uM relative to control. To be noted: Microsome.

SMILES strings stand for the structures.

Voltage-gated inwardly rectifying potassium channel KCNH2, sequence (Q12809 whole entry): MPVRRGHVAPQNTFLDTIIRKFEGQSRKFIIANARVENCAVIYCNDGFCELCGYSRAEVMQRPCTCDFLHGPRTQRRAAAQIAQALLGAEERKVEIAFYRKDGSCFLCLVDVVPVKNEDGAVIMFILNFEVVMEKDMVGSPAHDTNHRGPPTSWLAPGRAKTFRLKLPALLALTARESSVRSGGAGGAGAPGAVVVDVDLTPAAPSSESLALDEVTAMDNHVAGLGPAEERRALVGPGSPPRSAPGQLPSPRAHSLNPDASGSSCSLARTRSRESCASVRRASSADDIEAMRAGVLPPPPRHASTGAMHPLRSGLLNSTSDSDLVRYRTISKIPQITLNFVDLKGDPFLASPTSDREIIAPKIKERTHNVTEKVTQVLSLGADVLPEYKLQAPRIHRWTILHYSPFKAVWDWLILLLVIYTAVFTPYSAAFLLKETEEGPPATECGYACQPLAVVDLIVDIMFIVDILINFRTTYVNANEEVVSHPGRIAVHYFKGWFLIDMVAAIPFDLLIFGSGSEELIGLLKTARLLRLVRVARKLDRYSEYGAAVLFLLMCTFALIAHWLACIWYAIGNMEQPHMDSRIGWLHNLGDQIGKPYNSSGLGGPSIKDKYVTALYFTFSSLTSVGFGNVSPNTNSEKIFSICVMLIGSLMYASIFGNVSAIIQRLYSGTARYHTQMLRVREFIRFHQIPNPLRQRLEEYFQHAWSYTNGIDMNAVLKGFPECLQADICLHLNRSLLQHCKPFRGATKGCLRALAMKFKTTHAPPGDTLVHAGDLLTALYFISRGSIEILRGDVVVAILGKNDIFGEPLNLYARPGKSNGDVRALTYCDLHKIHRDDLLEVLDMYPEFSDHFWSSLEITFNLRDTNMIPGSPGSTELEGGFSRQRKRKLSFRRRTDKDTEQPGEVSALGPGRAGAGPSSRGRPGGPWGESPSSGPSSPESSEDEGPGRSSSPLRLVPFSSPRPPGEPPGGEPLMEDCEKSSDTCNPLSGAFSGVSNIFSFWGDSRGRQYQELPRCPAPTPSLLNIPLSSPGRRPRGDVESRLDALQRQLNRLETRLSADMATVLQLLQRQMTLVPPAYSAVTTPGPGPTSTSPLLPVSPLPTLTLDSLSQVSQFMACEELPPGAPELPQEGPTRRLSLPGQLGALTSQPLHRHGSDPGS

As to `C[C@@H]1CN(c2ccc(S(C)(=O)=O)cc2F)CCN1c1nccc(C(=O)NC2C3CC4CC2CC(O)(C4)C3)n1` (stereo not given in full), the bioavailability in [1] was found to be 96%. The inhibition in vivo at 3 mg/kg in data set [2] turned out to be 86%. In addition, in data set [3], the Kp at 2 h is 0.62. Besides, the IC50 in data set [4] was determined as 5.4 µM; in data set [8], 8 µM. Also, the EC50 in data set [5] and in [6] was greater than 5 µM throughout. Also, the Activity in [7] was 230.6 mg/dL. The molecule further had a clearance in [9] of 7 mL/min/kg. This molecule also returned an inhibition in [10] of 17%.
